The test system of the assay is Caco-2. The assay is described as follows: Induction of P21WAF1 gene expression in human Caco-2 cells at 5 uM after 24 hrs by Western blotting. It counts as functional, cell-based. The procedure, abridged:
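Caco-2 cells were plated at 3×10⁵/well one day before treatment, then exposed for 24 h at 1 or 5 μM. Cells were scraped into PBS and protein was quantified. Equal protein was run on 12% SDS-PAGE and transferred to nitrocellulose. Blots were probed with mouse anti-p21 (1/1000, milk buffer) and an HRP secondary, with chemiluminescent detection; actin served as loading check.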
For orientation: In western blotting, separated proteins are transferred to a membrane and probed.

The source made the active and inactive calls. The rule behind the calls is not given here.

For the molecule `O=C(CCCCCCC(=O)Nc1ccccc1)NO`, the outcome was inactive.
